Assay results from ChEMBL document CHEMBL2331324, “Synthesis and biological evaluation of guanidino analogues of roscovitine” (Eur J Med Chem, 2013).

Experiments:
[1] = molecular target: 5'-AMP-activated protein kinase catalytic subunit alpha-2 (Homo sapiens) (UniProt P54646); test: Inhibition of recombinant AMPK (unknown origin) assessed as residual activity using [gamma-33P]ATP as substrate at 1 uM
Summary of the method: (§1)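 Recombinant kinase panel screened at 1 µM in duplicate. Reactions started with [γ-33P]ATP (800 cpm/pmol) at 5, 20 or 50 µM, chosen to sit at or below each enzyme's ATP Km. Stopped with phosphoric acid and spotted onto P81 filters. Result given as residual kinase activity.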

[2] = molecular target: Glycogen synthase kinase-3 beta (Homo sapiens) (UniProt P49841); test: Inhibition of recombinant GSK3b (unknown origin) assessed as residual activity using [gamma-33P]ATP as substrate at 1 uM; summary of the method: as §1
[3] = molecular target: Ephrin type-B receptor 2 (Homo sapiens) (UniProt P29323); test: Inhibition of recombinant EPH-B2 (unknown origin) assessed as residual activity using [gamma-33P]ATP as substrate at 1 uM; summary of the method: as §1
[4] = molecular target: NUAK family SNF1-like kinase 1 (Homo sapiens) (UniProt O60285); test: Inhibition of recombinant NUAK1 (unknown origin) assessed as residual activity using [gamma-33P]ATP as substrate at 1 uM
Summary of the method: (§2)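 Selectivity panel run under previously published conditions. Screened at 1 μM in duplicate. Reactions started with [γ-33P]ATP (800 cpm/pmol) at 5, 20 or 50 μM, chosen to be at or below each enzyme's ATP Km. Stopped with phosphoric acid, spotted onto P81 filters. Result expressed as residual kinase activity.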

[5] = molecular target: Protein-tyrosine kinase 6 (Homo sapiens) (UniProt Q13882); test: Inhibition of recombinant BRK (unknown origin) assessed as residual activity using [gamma-33P]ATP as substrate at 1 uM; summary of the method: as §1
[6] = molecular target: Mitogen-activated protein kinase kinase kinase 5 (Homo sapiens) (UniProt Q99683); test: Inhibition of recombinant ASK1 (unknown origin) assessed as residual activity using [gamma-33P]ATP as substrate at 1 uM; summary of the method: as §1
[7] = molecular target: Mitogen-activated protein kinase 9 (Homo sapiens) (UniProt P45984); test: Inhibition of recombinant JNK2 (unknown origin) assessed as residual activity using [gamma-33P]ATP as substrate at 1 uM; summary of the method: as §2
[8] = molecular target: Ribosomal protein S6 kinase beta-1 (Homo sapiens) (UniProt P23443); test: Inhibition of recombinant S6K1 (unknown origin) assessed as residual activity using [gamma-33P]ATP as substrate at 1 uM
Summary of the method: (§3)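 Kinase panel screen with each compound at 1 µM, in duplicate. Reactions were started with [γ-33P]ATP (800 cpm/pmol) at 5, 20 or 50 µM, chosen per enzyme to be at or below its ATP Km. Reactions were stopped with phosphoric acid and spotted onto P81 filters. Results are given as residual kinase activity.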

[9] = molecular target: Homeodomain-interacting protein kinase 2 (Homo sapiens) (UniProt Q9H2X6); test: Inhibition of recombinant HIPK2 (unknown origin) assessed as residual activity using [gamma-33P]ATP as substrate at 1 uM; summary of the method: as §1
[10] = molecular target: Ribosomal protein S6 kinase alpha-5 (Homo sapiens) (UniProt O75582); test: Inhibition of recombinant MSK1 (unknown origin) assessed as residual activity using [gamma-33P]ATP as substrate at 1 uM; summary of the method: as §2
[11] = molecular target: Mitogen-activated protein kinase 14 (Homo sapiens) (UniProt Q16539); test: Inhibition of recombinant p38 MAPKalpha (unknown origin) assessed as residual activity using [gamma-33P]ATP as substrate at 1 uM; summary of the method: as §3
Sequence of Mitogen-activated protein kinase 14 (Homo sapiens) (Q16539 whole entry): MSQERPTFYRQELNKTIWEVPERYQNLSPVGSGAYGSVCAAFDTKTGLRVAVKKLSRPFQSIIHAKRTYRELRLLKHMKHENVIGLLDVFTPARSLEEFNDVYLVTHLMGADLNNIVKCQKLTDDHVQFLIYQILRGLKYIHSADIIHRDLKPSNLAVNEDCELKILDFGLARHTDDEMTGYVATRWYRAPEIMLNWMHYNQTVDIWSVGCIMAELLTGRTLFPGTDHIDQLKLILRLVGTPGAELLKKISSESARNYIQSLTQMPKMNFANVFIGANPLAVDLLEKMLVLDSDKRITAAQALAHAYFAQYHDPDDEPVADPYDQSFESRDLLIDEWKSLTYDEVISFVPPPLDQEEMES

[12] = molecular target: Mitogen-activated protein kinase 8 (Homo sapiens) (UniProt P45983); test: Inhibition of recombinant JNK1 (unknown origin) assessed as residual activity using [gamma-33P]ATP as substrate at 1 uM; summary of the method: as §2
[13] = molecular target: Mitogen-activated protein kinase kinase kinase 1 (Homo sapiens) (UniProt Q13233); test: Inhibition of recombinant MEKK1 (unknown origin) assessed as residual activity using [gamma-33P]ATP as substrate at 1 uM; summary of the method: as §2
Sequence of Mitogen-activated protein kinase kinase kinase 1 (Homo sapiens) (Q13233 whole entry): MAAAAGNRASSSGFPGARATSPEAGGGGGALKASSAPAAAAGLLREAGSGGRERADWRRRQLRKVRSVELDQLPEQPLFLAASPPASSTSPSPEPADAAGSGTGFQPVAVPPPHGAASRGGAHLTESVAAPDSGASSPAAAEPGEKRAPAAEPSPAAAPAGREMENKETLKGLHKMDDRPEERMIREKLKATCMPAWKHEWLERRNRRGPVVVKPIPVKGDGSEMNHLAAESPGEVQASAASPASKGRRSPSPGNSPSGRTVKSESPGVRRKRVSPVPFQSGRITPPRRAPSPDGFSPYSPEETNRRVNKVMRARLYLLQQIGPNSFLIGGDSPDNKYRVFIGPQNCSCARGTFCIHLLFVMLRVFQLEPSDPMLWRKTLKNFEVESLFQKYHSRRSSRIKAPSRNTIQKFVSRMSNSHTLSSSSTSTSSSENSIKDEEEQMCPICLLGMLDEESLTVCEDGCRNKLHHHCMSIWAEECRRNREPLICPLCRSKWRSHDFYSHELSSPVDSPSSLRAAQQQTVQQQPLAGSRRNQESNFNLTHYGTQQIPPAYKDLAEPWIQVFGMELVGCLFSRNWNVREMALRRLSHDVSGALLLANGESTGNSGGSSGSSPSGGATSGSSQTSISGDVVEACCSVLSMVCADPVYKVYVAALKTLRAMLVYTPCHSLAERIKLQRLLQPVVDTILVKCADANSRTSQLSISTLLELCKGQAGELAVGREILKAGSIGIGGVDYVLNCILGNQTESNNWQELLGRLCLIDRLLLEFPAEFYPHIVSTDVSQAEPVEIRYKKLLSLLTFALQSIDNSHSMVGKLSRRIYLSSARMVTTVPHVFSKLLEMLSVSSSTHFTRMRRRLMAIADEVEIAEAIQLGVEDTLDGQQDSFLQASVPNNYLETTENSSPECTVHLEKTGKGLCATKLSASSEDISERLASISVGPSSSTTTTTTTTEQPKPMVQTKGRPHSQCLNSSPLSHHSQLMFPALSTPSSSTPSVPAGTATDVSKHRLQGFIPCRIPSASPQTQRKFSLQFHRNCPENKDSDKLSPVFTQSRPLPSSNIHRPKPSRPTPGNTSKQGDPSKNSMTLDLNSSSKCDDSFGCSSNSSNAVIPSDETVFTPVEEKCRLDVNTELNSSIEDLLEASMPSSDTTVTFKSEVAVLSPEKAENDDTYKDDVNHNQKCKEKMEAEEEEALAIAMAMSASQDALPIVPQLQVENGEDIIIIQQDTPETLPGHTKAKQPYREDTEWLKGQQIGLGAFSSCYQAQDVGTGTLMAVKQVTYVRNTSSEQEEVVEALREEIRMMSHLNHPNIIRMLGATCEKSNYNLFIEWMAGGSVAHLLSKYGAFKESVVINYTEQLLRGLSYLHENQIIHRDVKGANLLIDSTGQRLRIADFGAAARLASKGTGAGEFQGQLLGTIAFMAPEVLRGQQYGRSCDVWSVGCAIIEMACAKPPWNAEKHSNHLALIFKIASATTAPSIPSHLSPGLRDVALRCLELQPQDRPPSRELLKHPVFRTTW

[14] = molecular target: Tyrosine-protein kinase SYK (Homo sapiens) (UniProt P43405); test: Inhibition of recombinant SYK (unknown origin) assessed as residual activity using [gamma-33P]ATP as substrate at 1 uM; summary of the method: as §3
[15] = molecular target: MAP kinase-interacting serine/threonine-protein kinase 2 (Homo sapiens) (UniProt Q9HBH9); test: Inhibition of recombinant MNK2 (unknown origin) assessed as residual activity using [gamma-33P]ATP as substrate at 1 uM; summary of the method: as §2
Homo sapiens = species on record: Homo sapiens; test: Inhibition of recombinant PKA (unknown origin) assessed as residual activity using [gamma-33P]ATP as substrate at 1 uM; summary of the method: as §2
[16] = molecular target: Serine/threonine-protein kinase OSR1 (Homo sapiens) (UniProt O95747); test: Inhibition of recombinant OSR1 (unknown origin) assessed as residual activity using [gamma-33P]ATP as substrate at 1 uM; summary of the method: as §2
[17] = molecular target: Aurora kinase A/B (Homo sapiens) (UniProt Q96GD4+O14965); test: Activity at Aurora kinase A/B in human MCF7 cells assessed as histone H3 phosphorylation at Ser10 at 100 uM after 24 hrs by flow cytometry relative to untreated control; format: cell-based
Sequence of Aurora kinase A/B (Homo sapiens) (O14965 whole entry, looked up): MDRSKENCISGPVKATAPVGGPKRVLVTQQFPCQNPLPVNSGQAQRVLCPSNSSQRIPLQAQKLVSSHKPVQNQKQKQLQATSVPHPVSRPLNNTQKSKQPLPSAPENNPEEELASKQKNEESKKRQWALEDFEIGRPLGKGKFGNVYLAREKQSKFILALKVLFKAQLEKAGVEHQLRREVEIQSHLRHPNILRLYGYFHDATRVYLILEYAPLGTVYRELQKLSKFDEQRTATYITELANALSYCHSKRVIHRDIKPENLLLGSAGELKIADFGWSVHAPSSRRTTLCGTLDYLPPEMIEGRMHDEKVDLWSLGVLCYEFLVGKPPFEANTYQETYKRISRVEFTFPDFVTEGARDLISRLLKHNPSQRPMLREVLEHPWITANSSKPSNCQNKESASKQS
Sequence of Aurora kinase A/B (Homo sapiens) (Q96GD4 whole entry, looked up): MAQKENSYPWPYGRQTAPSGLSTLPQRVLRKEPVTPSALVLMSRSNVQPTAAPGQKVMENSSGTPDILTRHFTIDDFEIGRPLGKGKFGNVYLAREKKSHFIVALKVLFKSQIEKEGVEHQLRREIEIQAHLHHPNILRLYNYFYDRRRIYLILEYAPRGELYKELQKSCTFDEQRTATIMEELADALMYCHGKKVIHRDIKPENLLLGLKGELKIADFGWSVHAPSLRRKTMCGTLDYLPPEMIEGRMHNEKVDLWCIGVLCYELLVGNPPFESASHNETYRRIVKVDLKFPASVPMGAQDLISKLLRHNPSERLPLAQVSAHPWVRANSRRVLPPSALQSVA
Summary of the method: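 Flow cytometry on MCF7 cells exposed 24 h to 100 µM. About one million cells fixed in 90% methanol, rehydrated, and labelled with primary antibody to pH3 Ser10, then an Alexa Fluor 488 secondary. Alexa read at 488/525 nm (ex/em). The value is the fraction of pH3-positive cells in treated cultures divided by that in untreated control.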

[18] = molecular target: Protein kinase C gamma type (Homo sapiens) (UniProt P05129); test: Inhibition of recombinant PKCgamma (unknown origin) assessed as residual activity using [gamma-33P]ATP as substrate at 1 uM; summary of the method: as §2
[19] = molecular target: Rho-associated protein kinase 2 (Homo sapiens) (UniProt O75116); test: Inhibition of recombinant ROCK2 (unknown origin) assessed as residual activity using [gamma-33P]ATP as substrate at 1 uM; summary of the method: as §2
Sequence of Rho-associated protein kinase 2 (Homo sapiens) (O75116 whole entry, looked up): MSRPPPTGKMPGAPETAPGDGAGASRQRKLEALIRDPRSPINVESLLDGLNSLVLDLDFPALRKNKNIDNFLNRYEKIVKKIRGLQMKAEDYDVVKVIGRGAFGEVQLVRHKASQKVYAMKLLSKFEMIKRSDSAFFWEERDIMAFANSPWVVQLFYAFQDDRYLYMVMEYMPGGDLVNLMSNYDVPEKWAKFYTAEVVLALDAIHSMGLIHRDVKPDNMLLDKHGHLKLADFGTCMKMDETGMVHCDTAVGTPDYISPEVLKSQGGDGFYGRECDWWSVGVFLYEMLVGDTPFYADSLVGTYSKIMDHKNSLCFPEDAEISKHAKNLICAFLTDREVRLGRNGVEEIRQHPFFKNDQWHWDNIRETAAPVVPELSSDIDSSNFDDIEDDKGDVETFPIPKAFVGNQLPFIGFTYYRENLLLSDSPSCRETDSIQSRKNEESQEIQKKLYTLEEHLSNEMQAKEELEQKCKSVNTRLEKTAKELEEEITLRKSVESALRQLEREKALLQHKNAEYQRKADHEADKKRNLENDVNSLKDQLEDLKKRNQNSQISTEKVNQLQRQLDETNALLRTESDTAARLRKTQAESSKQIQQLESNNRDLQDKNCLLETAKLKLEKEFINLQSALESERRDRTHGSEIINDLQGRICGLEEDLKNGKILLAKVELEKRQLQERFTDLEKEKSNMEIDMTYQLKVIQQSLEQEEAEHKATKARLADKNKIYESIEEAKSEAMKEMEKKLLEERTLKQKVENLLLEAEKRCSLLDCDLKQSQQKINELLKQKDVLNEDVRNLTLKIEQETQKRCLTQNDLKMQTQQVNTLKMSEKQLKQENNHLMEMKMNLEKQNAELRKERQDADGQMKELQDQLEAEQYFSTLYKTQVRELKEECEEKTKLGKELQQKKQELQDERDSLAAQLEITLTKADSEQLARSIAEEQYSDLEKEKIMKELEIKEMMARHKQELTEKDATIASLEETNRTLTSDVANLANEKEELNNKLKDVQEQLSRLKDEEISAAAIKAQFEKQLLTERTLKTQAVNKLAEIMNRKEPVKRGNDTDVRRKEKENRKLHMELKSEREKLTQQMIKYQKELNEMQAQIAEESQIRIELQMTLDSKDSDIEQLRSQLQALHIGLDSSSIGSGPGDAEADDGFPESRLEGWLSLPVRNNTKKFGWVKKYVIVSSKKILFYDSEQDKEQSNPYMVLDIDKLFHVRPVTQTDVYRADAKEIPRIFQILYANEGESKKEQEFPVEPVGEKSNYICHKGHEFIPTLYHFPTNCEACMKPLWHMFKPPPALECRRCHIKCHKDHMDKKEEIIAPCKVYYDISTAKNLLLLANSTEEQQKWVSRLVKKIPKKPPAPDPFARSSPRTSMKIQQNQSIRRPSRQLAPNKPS

[20] = molecular target: 3-phosphoinositide-dependent protein kinase 1 (Homo sapiens) (UniProt O15530); test: Inhibition of recombinant PDK1 (unknown origin) assessed as residual activity using [gamma-33P]ATP as substrate at 1 uM
[21] = molecular target: Mitogen-activated protein kinase 1 (Homo sapiens) (UniProt P28482); test: Inhibition of recombinant ERK2 (unknown origin) assessed as residual activity using [gamma-33P]ATP as substrate at 1 uM; summary of the method: as §1
[22] = molecular target: Tyrosine-protein kinase ABL1 (Homo sapiens) (UniProt P00519); test: Inhibition of recombinant ABL (unknown origin) assessed as residual activity using [gamma-33P]ATP as substrate at 1 uM; summary of the method: as §1
[23] = molecular target: MAP/microtubule affinity-regulating kinase 3 (Homo sapiens) (UniProt P27448); test: Inhibition of recombinant MARK3 (unknown origin) assessed as residual activity using [gamma-33P]ATP as substrate at 1 uM; summary of the method: as §2
[24] = molecular target: Casein kinase II (Homo sapiens) (UniProt P67870+P68400+P19784); test: Inhibition of recombinant CK2 (unknown origin) assessed as residual activity using [gamma-33P]ATP as substrate at 1 uM; format: protein-complex assay; summary of the method: as §1
[25] = molecular target: Dual specificity protein kinase CLK2 (Homo sapiens) (UniProt P49760); test: Inhibition of recombinant CLK2 (unknown origin) assessed as residual activity using [gamma-33P]ATP as substrate at 1 uM; summary of the method: as §1
Sequence of Dual specificity protein kinase CLK2 (Homo sapiens) (P49760 whole entry, looked up): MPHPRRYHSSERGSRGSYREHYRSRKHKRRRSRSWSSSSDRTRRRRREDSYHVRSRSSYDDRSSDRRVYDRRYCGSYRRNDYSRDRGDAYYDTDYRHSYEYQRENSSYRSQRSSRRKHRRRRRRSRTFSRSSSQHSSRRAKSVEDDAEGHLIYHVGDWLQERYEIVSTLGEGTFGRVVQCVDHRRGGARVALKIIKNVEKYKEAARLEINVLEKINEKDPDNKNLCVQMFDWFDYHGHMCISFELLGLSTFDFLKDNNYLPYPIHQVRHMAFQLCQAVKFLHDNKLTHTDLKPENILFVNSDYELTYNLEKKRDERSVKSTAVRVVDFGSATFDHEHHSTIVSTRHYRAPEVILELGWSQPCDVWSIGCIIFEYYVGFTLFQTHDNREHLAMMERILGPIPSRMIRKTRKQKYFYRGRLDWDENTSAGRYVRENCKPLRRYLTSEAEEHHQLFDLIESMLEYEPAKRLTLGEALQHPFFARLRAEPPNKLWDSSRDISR

Sequence of 5'-AMP-activated protein kinase catalytic subunit alpha-2 (Homo sapiens) (P54646 whole entry, looked up): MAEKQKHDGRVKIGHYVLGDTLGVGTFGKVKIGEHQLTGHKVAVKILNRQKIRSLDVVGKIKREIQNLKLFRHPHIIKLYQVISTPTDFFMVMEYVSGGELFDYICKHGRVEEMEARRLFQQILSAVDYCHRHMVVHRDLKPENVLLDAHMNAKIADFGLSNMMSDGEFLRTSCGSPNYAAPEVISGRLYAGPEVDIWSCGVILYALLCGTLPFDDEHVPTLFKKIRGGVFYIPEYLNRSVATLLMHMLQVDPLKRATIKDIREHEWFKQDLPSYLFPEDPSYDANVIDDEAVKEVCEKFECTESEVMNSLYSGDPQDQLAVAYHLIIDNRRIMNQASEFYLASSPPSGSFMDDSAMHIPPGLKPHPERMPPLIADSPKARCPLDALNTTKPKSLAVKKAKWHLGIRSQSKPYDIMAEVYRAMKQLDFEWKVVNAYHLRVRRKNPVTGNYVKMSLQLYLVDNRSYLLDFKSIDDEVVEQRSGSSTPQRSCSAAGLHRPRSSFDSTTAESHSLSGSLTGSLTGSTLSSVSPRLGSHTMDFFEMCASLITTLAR

Row | Structure (SMILES) | Activity [1] [%] | Activity [2] [%] | Activity [3] [%] | Activity [4] [%] | Activity [5] [%] | Activity [6] [%] | Activity [7] [%] | Activity [8] [%] | Activity [9] [%] | Activity [10] [%] | Activity [11] [%] | Activity [12] [%] | Activity [13] [%] | Activity [14] [%] | Activity [15] [%] | Activity (Homo sapiens) [%] | Activity [16] [%] | Ratio [17] | Activity [18] [%] | Activity [19] [%] | also measured
1 | CC[C@@H](CO)Nc1nc(NC(=N)N)c2ncn(C(C)C)c2n1 | 22 | 28 | 2 | 7 | 44 | 81 | 73 | 36 | 6 | 38 | 82 | 78 | 96 | 50 | 122 | 83 | 16 | 0.09 | 61 | 65 | Activity [20]: 62%; Activity [21]: 15%; Activity [22]: 6%; Activity [23]: 17%; Activity [24]: 33%; Activity [25]: 4%
2 | CC[C@H](CO)Nc1nc(NC(=N)N)c2ncn(C(C)C)c2n1 | 29 | 37 | 2 | 8 | 50 | 100 | 85 | 49 | 8 | 46 | 87 | 88 | 91 | 58 | 119 | 90 | 16 | 0.08 | 73 | 61 | Activity [20]: 68%; Activity [21]: 32%; Activity [22]: 5%; Activity [23]: 24%; Activity [24]: 43%; Activity [25]: 4%
